Assay outcomes deposited in PubChem BioAssay by several laboratories.
aDG glyco up = increases alpha dystroglycan glycosylation. Pro5-aDG cells, alpha-DG glycosylation AlphaScreen (IIH6); 0% Pro5, 100% B10-LARGE cell signal. activation, % at 10 µM. 0.22% of 360,000 active. AID 624168;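 active = activation of at least 8% versus controls, or a plate z-score of at least 8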;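 also: Pro5 are CHO cells carrying HIG-tagged alpha-DG that lacks glycosylation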
NPR2 activator = GC-B (human) receptor activation | P20594 | HEK293-GC-B cells, CNP EC30, cGMP TR-FRET; 0% at EC30 CNP, 100% saturating CNP | 0.11% of 370,000 active | activation, % at 10 µM;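 active = activation at 10 µM reaching about 35% in either raw or pattern-adjusted values, limit read from the data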
JMJD2C inh = blocks human GASC-1 demethylase activity | AID 2099 | 0.069% of 330,000 active | Q9H3R0 | GST-JMJD2C(1-420) H3K9me3 demethylation, DELFIA europium | inhibition, % at 2.35 µM;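 active = more than half of a compound's replicate wells show inhibition beyond 50%, single wells judged on their own value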;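 also: signal counts dimethyl H3K9 product captured on neutravidin plate; 0% = median of DMSO wells and 100% = 0.3 times that DMSO median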
Target sequence (Q9H3R0 1-420 limits assumed): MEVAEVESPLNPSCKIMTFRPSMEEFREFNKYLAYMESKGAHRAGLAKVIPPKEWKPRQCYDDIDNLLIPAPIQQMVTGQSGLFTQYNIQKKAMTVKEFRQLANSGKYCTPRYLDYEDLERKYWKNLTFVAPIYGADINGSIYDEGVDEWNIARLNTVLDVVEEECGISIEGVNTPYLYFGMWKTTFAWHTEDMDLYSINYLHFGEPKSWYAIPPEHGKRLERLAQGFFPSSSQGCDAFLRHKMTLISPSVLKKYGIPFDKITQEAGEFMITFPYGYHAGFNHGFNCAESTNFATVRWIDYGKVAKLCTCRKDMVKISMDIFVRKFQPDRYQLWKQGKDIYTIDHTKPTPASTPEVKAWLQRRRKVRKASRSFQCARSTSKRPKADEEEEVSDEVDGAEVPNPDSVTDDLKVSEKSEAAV
GC-A act = GC-A (human) enzyme activation; HEK293 GC-A cells, cGMP TR-FRET, EC30 ANP; 0% at EC30 ANP, 100% saturating ANP; 0.14% of 370,000 active; AID 1671463; activation, % at 10 µM; P16066; in the data active = activation above about 40%
Lipid droplet = hepatic lipid droplet formation modulation. AML12 mouse hepatocytes, oleate lipid droplets, BODIPY imaging. inhibition, % at 6.5 µM. 0.4% of 240,000 active;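 active = lipid droplet intensity inhibited by at least 50%, with more than 500 cells counted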
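Material – mouse AML12 hepatocyte cell line, fixed after treatment · Compound dosing – one dose, 6.5 µM compound · Times – compound with oleate, overnight · Measured by – Image-based BODIPY and DAPI two-channel analysis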
NR3A LBD binder = modulates the human NR3A ligand-binding domain. NR3A LBD differential scanning fluorimetry, Tm shift; 0% = protein alone, 100% = glycine-bound protein. Tm shift relative to glycine control, % at 25 µM. 2.5% of 340,000 active. AID 1259313;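 active = melting temperature shift of at least 10% of the positive control shift, at one fixed dose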
Numbers without * were called inactive; . = not tested or not shown. This is a sample that favours compounds with a hit; in the whole collection about 3% have one here.

SMILES | aDG glyco up | NPR2 activator | JMJD2C inh | GC-A act | Lipid droplet | NR3A LBD binder
Nc1n[nH]c(C2CC2)c1N=Nc1ccc(Cl)cc1 | 0 | -6 | -1 | -2 | 31 | 11*
Cc1ccc(CN(C)C(=O)c2ccc(S(=O)(=O)N(C)c3ccccc3)cc2)o1 | 0 | 1 | . | -5 | . | 22*
O=C(Nc1ccc(Cl)cc1)Nc1ccc(N2CCOCC2)cc1 | 0 | -1 | 3 | 7 | -2 | 11*
CCOC(=O)CSc1nnc(Cc2ccc(OC)cc2)n1-c1ccccc1 | 0 | -3 | 0 | -5 | -4 | 0
Cc1ccc(-c2ccc(/C=N/NC(=S)Nc3ccccc3)o2)cc1[N+](=O)[O-] | 0 | 2 | -3 | 2 | . | 27*
O=C(O)CCN1C(=O)/C(=C/c2cn(-c3ccccc3)nc2-c2cccs2)SC1=S | 0 | -12 | . | -3 | 1 | 29*
O=C(N[C@@H](Cc1c[nH]c2ccccc12)C(=O)O)c1ccc(Cl)cc1 | 0 | -5 | -3 | 0 | 6 | 0
O=c1ccn([C@@H]2O[C@H](CNS(=O)(=O)C3CC3)[C@@H](O)[C@H]2O)c(=O)[nH]1 | 0 | 1 | . | 2 | . | 14*
C[C@H]1CCCN1c1cccc2c1S(=O)(=O)N(C1CC1)CCCO2 | . | 7 | . | -1 | . | .
C#CCOCCOCCOCCNc1nc(N2CCN(C(=O)CCCCCCCCCCNC(=O)[C@@H](CCC(=O)O)n3cc(CCCCCN)nn3)CC2)nc(N2CCN(C(=O)CCCCCCCCCCNC(=O)[C@H]([C@@H](C)CC)n3cc(CCCCCN)nn3)CC2)n1 | 0 | . | . | . | . | 26*
COc1ccc(NC(=O)C(CCCCNC(=O)OC(C)(C)C)NC2(C(=O)NCCc3c[nH]c4ccccc34)CCCCC2)cc1 (stereo unspecified) | . | -3 | . | -4 | . | .
CCOc1ccc(/C=N/NC(=O)c2ccc(CSc3nc4ccccc4[nH]3)cc2)cc1 | 1 | 6 | -7 | -1 | 0 | 11*
N#Cc1c(SCC(=O)Nc2ccccc2)nsc1SCC(=O)Nc1ccccc1 | 0 | 3 | 1 | -2 | 4 | 15*
CC(=O)Nc1ccc(S(=O)(=O)Nc2nc3ccc(C)cc3s2)cc1 | 0 | 5 | 6 | 5 | . | -5
Cc1cc(Cl)ccc1OCCCC(=O)N/N=C/c1cccc([N+](=O)[O-])c1 | 0 | -14 | 21 | -1 | 5 | 19*
Cn1ncc(Br)c1C(=O)Nc1ccc(Br)cn1 | 0 | -4 | 1 | 1 | 0 | -3
CN(C)c1ccc(/C=N/NC(=O)c2ccc3c(c2)OCCO3)cc1 | 0 | 1 | 8 | -5 | -4 | 21*
N#Cc1c(-c2ccccc2)nc(-c2ccccc2)nc1N1CCOCC1 | 0 | -8 | 9 | -3 | 11 | 0
O=C(CN1c2ccccc2Sc2ccccc21)N/N=C/c1ccc(Cl)cc1 | 0 | 0 | -1 | -1 | 14 | 11*
CC(=O)Nc1ccc(Nc2cc(C)nc3c(-c4ccc(Cl)cc4)cnn23)cc1 | 3 | -7 | -15 | -7 | 17 | 30*
COc1ccc(C(=O)Nc2ccc(N3CCN(C)CC3)cc2)cc1OC | 0 | 1 | -6 | -10 | . | 1
CCCN(C(=O)C1=COCCO1)c1c(N)n(Cc2ccccc2)c(=O)[nH]c1=O | 0 | -1 | -6 | 0 | . | 3
OC(c1ccccc1)c1nc(-c2cccc(C(F)(F)F)c2)cs1 (stereo unspecified) | 0 | -3 | . | 2 | . | .
O=C(Nc1ccc2c(c1)CCC2)c1ccc(Cl)nc1 | 0 | 1 | 8 | 4 | 0 | -2
CC(=O)Nc1ccc(C2CC(c3ccc(Cl)cc3)=NN2c2ccccc2)cc1 (stereo unspecified) | 1 | -3 | 2 | 18 | . | 15*
SMILES | aDG glyco up | NPR2 activator | JMJD2C inh | GC-A act | Lipid droplet | NR3A LBD binder
CC(=O)Nc1cccc(NC(=O)Nc2ccc(C)c(Cl)c2)c1 | 0 | -6 | 0 | -12 | 8 | 36*
CCN1CCc2c(sc(NC(=O)c3ccc(S(=O)(=O)N(C)c4ccccc4)cc3)c2C(=O)NC)C1 | 43* | . | -7 | . | -1 | 6
NC(=NCCc1c[nH]c2ccccc12)NC(=O)c1ccc(Cl)cc1 | 0 | -12 | -10 | -21 | -1 | 24*
O=C(Nc1cccc(S(=O)(=O)N2CCOCC2)c1)c1cn(-c2ccccc2)nc1-c1ccc(F)cc1 | 0 | 4 | -1 | -7 | -1 | 22*
O=C(NC(NC(=S)Nc1cccc(C(=O)O)c1)C(Cl)(Cl)Cl)OCc1ccccc1 (stereo unspecified) | 0 | -2 | -28 | 2 | -7 | -4
O=C(N/N=C\c1ccc(-c2ccc([N+](=O)[O-])cc2)o1)C1COc2ccccc2O1 (stereo unspecified) | 0 | 0 | 9 | 8 | -17 | 25*
CC1CN(S(=O)(=O)c2ccc(C(=O)Nc3sc4c(c3C(N)=O)CCN(C)C4)cc2)CC(C)O1 (stereo unspecified) | . | . | . | . | 12 | .
O=C(Nc1ccc(N2CCOCC2)cc1)Nc1ccc(Cl)c(Cl)c1 | 1 | 0 | 8 | 2 | 20 | 33*
COc1ccc(-n2nc([N+](=O)[O-])c(=NCCc3ccc(C)cc3)n2O)cc1 | 0 | -2 | 14 | 1 | -2 | -5
CC(=O)Nc1ccc(S(=O)(=O)Nc2nc3ccccc3nc2Nc2ccc3ccccc3c2)cc1 | 0 | -4 | 13 | 8 | -3 | 34*
Cc1[nH]n(-c2ccccc2)c(=O)c1/C=C1\C=NN=C1c1ccccc1 | 0 | -5 | 2 | 0 | -14 | -5
FC(F)(F)c1ccccc1NC(=S)OCCN1CCCC12CCC(c1ccccc1)CC2 (stereo unspecified) | . | -1 | . | -4 | . | .
Cc1ccccc1-c1cccc([C@@H]2C[C@H]3[C@H](CON3C)CN2Cc2cc(Cl)cc(Cl)c2)c1 | 0 | 2 | . | -6 | . | 1
Cc1c(NC(=O)C2CCCN(S(=O)(=O)c3ccc(Cl)s3)C2)c(=O)n(-c2ccccc2)n1C (stereo unspecified) | . | 0 | . | 0 | . | .
COc1ccc(C(=O)Nc2ccc(Nc3ccccc3)cc2)cc1[N+](=O)[O-] | 1 | -4 | 6 | 4 | 10 | 28*
COc1cc([N+](=O)[O-])cc(/C=N/NC(=O)C(C)Nc2cccc3ccccc23)c1O (stereo unspecified) | 0 | -1 | -1 | -1 | 8 | 6
C=CCN1C(=O)c2n[nH]c(C(C)C)c2C1c1ccc2c(c1)OCO2 (stereo unspecified) | . | -3 | . | -7 | . | .
COc1cc(C(=O)NC(=S)Nc2ccc(NC(=O)c3ccco3)cc2)cc(OC)c1OC | 0 | -1 | -4 | 2 | -10 | 22*
CCOc1ccc(C(=O)COc2ccc(NC(C)=O)cc2)cc1 | 0 | -10 | -3 | -3 | . | -2
Cc1ccc(NC(=S)NCc2ccc(F)cc2)cc1 | 0 | 3 | 12 | 8 | . | -5
COC(=O)[C@]12C[C@H](CC(=O)N3CCCCC3)C(=O)N(Cc3cccc4ccccc34)C1=C[C@H](C(C)(C)C)O[C@@H]2C | . | 2 | . | -3 | . | .
C/C(=N\Nc1nc2ccccc2[nH]1)c1ccc(C)o1 | 0 | -2 | 4 | -6 | -11 | -1
COc1ccc(-c2cc(-c3ccccc3)nc(SCC(=O)Nc3ncc(C)s3)c2C#N)cc1 | 0 | 2 | -2 | -3 | 26 | 20*
O=C1N(c2ccccc2)C2CS(=O)(=O)CC2N1c1ccc(Cl)c(Cl)c1 (stereo unspecified) | 0 | -2 | 2 | 2 | . | 30*
COc1ccc(CN(CCN2CCOCC2)C(=O)c2cc(F)ccc2C)cc1OC | . | -5 | . | 3 | . | .
